# Most compounds without a hit are left out; they make up all but 1.7% or so of the library.
# S1P2 blocker: blocks the human S1P2 receptor; cell-based S1P2 antagonist assay, inhibition at 5 uM; hit rate 0.21% among 97,000; inhibition, % at 5 µM; in the data active = inhibition above about 45%;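 also: CRE beta-lactamase reporter cells expressing human S1P2 stimulated with S1P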
# Target sequence (O95136 whole entry, looked up): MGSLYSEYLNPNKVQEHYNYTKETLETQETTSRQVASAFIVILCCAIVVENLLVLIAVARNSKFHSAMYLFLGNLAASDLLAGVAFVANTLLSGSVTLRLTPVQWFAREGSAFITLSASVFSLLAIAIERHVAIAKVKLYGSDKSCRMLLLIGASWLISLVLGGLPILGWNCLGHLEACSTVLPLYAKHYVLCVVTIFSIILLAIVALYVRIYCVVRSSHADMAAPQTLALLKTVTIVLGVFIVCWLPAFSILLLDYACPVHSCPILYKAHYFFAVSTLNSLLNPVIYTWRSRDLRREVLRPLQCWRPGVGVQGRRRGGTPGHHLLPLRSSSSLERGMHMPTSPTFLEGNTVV
# Rev-RRE block: HIV Rev-RRE protein-RNA interaction inhibition; Rev peptide-RRE RNA binding, FRET; inhibition, % at 8 µM; hit rate 0.79% among 97,000; AID 704;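 active = inhibition above the screen-wide mean plus 3 SD, cut at about 35% in these data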
# Target sequence (P05866 whole entry, looked up): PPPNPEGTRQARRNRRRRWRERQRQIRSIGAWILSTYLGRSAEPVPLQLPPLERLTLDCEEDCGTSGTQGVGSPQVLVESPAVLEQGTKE
#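 System: Cy5-labelled duplex RRE RNA binding fluorescein-labelled HIV Rev peptide; Signal: fluorescein-to-Cy5 FRET, 480 nm excitation; Also added: labelled Rev peptide; Compound: one concentration, 8 µM nominal; Buffer or medium: HEPES pH 7.5 salt buffer with EDTA; Read-out: % inhibition of FRET ratio versus controls; Schedule: 5 min preincubation and 15 min binding, 25 °C.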
# GALR2 agonist: activates the human galanin receptor 2 | activation, % (concentration not given with the values) | hit rate 0.48% among 140,000 | O43603 | GALR2-expressing cells, agonist activation read-out; in the data active = activation above about 5%, passing the limit was not always enough
# S1P2 agonist: agonists of human S1P2 receptor. O95136. S1P2-expressing cell line, agonist reporter read-out. activation, % at 4.5 µM. hit rate 0.46% among 97,000. AID 729; in the data active = activation above about 16%
# EphB4 ephrin blk: EphB4-ephrin-B2 interaction antagonism; hit rate 0.15% among 97,000; inhibition, % at 7 µM; EphB4 LBD / TNYL-RAW-Alexa532 peptide, fluorescence polarization; P54760;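 active = inhibition above the screen-wide mean inhibition plus 3 SD, cut at about 15% in these data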
# GALR2 blocker: antagonists of human galanin receptor 2 (GALR2). O43603. GALR2-expressing cells, antagonist mode. inhibition, % at 4 µM. hit rate 0.39% among 140,000. AID 828; in the data active = inhibition above about 27%;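 also: cells stimulated with galanin 1-16 at roughly its EC80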
# GALR2 agon conf: confirmation of human galanin receptor 2 (GALR2) agonists; shares compounds with GALR2 agonist; AID 864; GALR2-expressing cells, agonist activation; hit rate 10% among 460; activation, % at 5.6 µM; in the data active = activation above about 8.4%
# BLA activ ctr: beta-lactamase activation, GALR2 counterscreen; hit rate 10% among 460; CHO NFAT-bla reporter, beta-lactamase FRET activation; activation, % at 5.6 µM; shares compounds with GALR2 agonist;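 active = activation above the screen-wide mean activation plus 3 SD, cut at about 8% in these data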
# Hits are given with their value; – = inactive; · = no result given; ! = not confirmed by another sample; [ ] = another dose, or the depositor's remark.
SMILES,S1P2 blocker,Rev-RRE block,GALR2 agonist,S1P2 agonist,EphB4 ephrin blk,GALR2 blocker,GALR2 agon conf,BLA activ ctr
COc1ccc(-c2nc(-c3cccs3)c(-c3cccs3)[nH]2)cc1O,–,–,–,–,–,–,·,·
COc1ccc(S(=O)(=O)NCCSCc2ccco2)cc1Cl,–,–,–,–,–,–,·,·
O=C(N/N=C/c1c(F)cccc1Cl)c1ccc(Cn2cc(Br)cn2)o1,·,·,40,·,·,–,–,–
NS(=O)(=O)c1ccc(CCN2C(=O)/C(=C\c3ccc(Cl)cc3)SC2=S)cc1,·,·,–,·,·,–,·,·
Nc1c(C(=O)Nc2ccc(S(=O)(=O)N3CCCC3)cc2)sc2nc3ccc(OC(F)(F)F)cc3cc12,·,·,18,·,·,–,–,–
c1ccc(-c2cc3nccc(-c4ccccn4)n3n2)cc1,·,·,–,·,·,–,·,·
COc1ccc2[nH]c3c(c2c1)CCn1c-3nc2ccccc2c1=O,·,·,8.7,·,·,–,–,–
c1ccc2[nH]c(-c3ccnc4ccccc34)nc2c1,–,–,12!,–,–,–,–,–
Cc1cc2oc(=O)cc(CN3CCOCC3)c2cc1C,–,–,–,–,–,–,·,·
CCCCc1cc(O)c(CCCC)c(O)c1,–,–,9.8,–,–,–,12,27
CCOC(=O)c1ccc(NC(=S)N2CCSC2c2ccc(Br)cc2)cc1 (stereo not drawn),·,·,17,·,·,–,17,38
CC(C)(C)C1=C(C#N)C(c2ccc3c(c2)OCO3)C(C#N)=C(N)O1 (stereo not drawn),–,–,–,–,–,–,·,·
CCOc1cc(NC(=O)C2CCCCC2)c(OCC)cc1NC(=O)c1ccco1,–,–,32,–,–,–,–,–
C=CCNC(=O)/C(C#N)=C/c1cn(-c2ccccc2)nc1-c1cccs1,·,·,13,·,·,–,11,–
Nc1c(C(=O)c2ccc(Cl)cc2)sc2c1c(=O)[nH]c(=O)n2-c1ccccc1,·,·,22,·,·,–,–,–
CCn1c(SCC(=O)Nc2nc(C)c(C(=O)OC)s2)nnc1C(C)C,–,–,–,–,–,–,·,·
CCOc1ccc(/C(O)=C/C(=O)C(=O)Nc2ccc(S(=O)(=O)NC(C)=O)cc2)cc1,·,·,–,·,·,–,·,·
Fc1ccc(C2=CC(c3ccco3)n3ncnc3N2)cc1 (stereo not drawn),·,·,–,·,·,–,·,·
CCc1nc2c(n1O)CCc1nonc1-2,·,·,–,·,·,–,·,·
Cc1cccn2c(=O)c3cc(C(=O)NCc4cccnc4)c(=N)n(C(C)C)c3nc12,–,–,–,–,–,–,–,–
O=C(CCc1ccccc1)Nc1ncn[nH]1,–,–,–,–,–,–,·,·
CCCCN(C(=O)c1c(C)[nH]c(C(=O)OCC)c1C)c1ccccc1,–,–,–,–,–,–,·,·
COc1cc(NC(=O)C2CCCCC2)c(OC)cc1NC(=O)c1ccco1,–,–,–,–,–,–,·,·
Cc1ccc(S(=O)(=O)Cn2nnnc2C(c2ccccc2)N2CCN(c3ncccn3)CC2)cc1 (stereo not drawn),–,–,–,–,–,–,·,·
CC(=O)N1CCN(c2cc(N3CCc4ccccc4C3)c(F)cc2[N+](=O)[O-])CC1,–,–,–,–,–,–,·,·
SMILES,S1P2 blocker,Rev-RRE block,GALR2 agonist,S1P2 agonist,EphB4 ephrin blk,GALR2 blocker,GALR2 agon conf,BLA activ ctr
CN(C)CCNC(=O)NC(=O)c1ccc(Cl)cc1,·,·,21,·,·,–,–,–
Nc1c(C(=O)c2ccccc2)sc2c1c(=O)[nH]c(=O)n2-c1ccccc1,·,·,–,·,·,–,·,·
Cc1nc(-c2cccc(S(=O)(=O)N3CCCC(C)C3)c2)cs1 (stereo not drawn),–,–,27,–,–,–,–,–
COC(=O)c1c(C)[nH]c(C(=O)CSc2nnnn2-c2ccccc2)c1C,–,–,99,–,–,–,–,–
COC(=O)CN1C(=O)C2(OCCCO2)c2ccccc21,–,–,–,–,–,–,·,·
COc1cc(OC)cc(C(=O)Nn2c(C)nc3ccccc3c2=O)c1,–,–,–,–,–,–,·,·
CC(=O)N1c2ccccc2C(=O)C1N1CCCCC1 (stereo not drawn),·,·,–,·,·,–,·,·
Cc1ccc(C(=O)NNC(=O)CCN2C(=O)C3CCCCC3C2=O)cc1 (stereo not drawn),·,·,–,·,·,–,·,·
Cc1ccc2nc(NC3=NCN(Cc4ccc5c(c4)OCO5)CN3)nc(C)c2c1,–,–,–,–,–,–,·,·
CCOC(=O)c1sc(NC(=O)c2cc(-c3ccccc3C)nc3ccccc23)c(C#N)c1C,–,–,–,–,–,–,·,·
Cc1nn2cc(-c3ccc(-c4ccccc4)cc3)nc2s1,–,–,–,–,–,–,·,·
O=C(COC(=O)C1COc2ccccc2O1)Nc1ccc2c(c1)CCC2 (stereo not drawn),–,–,–,–,–,–,·,·
Cc1cc(NC(=O)c2ccccc2Cl)no1,–,–,–,–,–,–,·,·
COc1ccc(Cc2nc(C(=O)NCc3ccccc3OC)cs2)cc1,–,–,–,–,–,–,·,·
Cc1ccc(OCCn2c(C)c(/C=N/n3cnnc3)c3ccccc32)cc1,–,–,9.1,–,–,–,–,–
O=c1oc2ccccc2cc1-c1ccc(O)cc1O,·,·,–,·,·,–,·,·
COc1cccc(CNC(=O)C2CCN(S(=O)(=O)N3CCCC3)CC2)c1,·,·,–,·,·,–,·,·
CCOC(=O)C(=Cc1ccc(F)cc1)C(=O)OCC,–,–,–,–,–,–,·,·
Cc1ccc(CN2C(=O)N/C(=C\c3ccc(N4CCOCC4)cc3)C2=O)cc1,·,·,8.7,·,·,–,–,–
Oc1ccccc1/C=N/Nc1ccnc(SCc2ccccc2)n1,·,·,23,·,·,–,–,–
Cc1cc(F)ccc1NCc1cccnc1,–,–,–,–,–,–,·,·
CCOC(=O)CS(=O)(=O)c1nc(-c2ccc(F)cc2)cc(C(F)(F)F)n1,·,·,9.3,·,·,51,–,–
COC(=O)CCC(=O)NC(=S)Nc1sc(C)c(C)c1C(N)=O,·,·,–,·,·,–,·,·
O=C(O)c1cccc(NC(=S)NC(=O)C(c2ccccc2)c2ccccc2)c1,–,–,–,–,–,–,–,–
CCCCNC1=C(Br)C(=O)CC(C)(C)C1,–,–,–,–,–,–,·,·
Cc1ccc2c(c1)sc[n+]2Cc1ccccc1,–,–,–,–,–,–,·,·
O=C1/C(=C/c2ccco2)N=C(N2CCCCC2)N1c1ccccc1,·,·,–,·,·,–,·,·
Cc1cc(C)c2nc(NNC(=O)c3ccc(S(=O)(=O)N4CC(C)CC(C)C4)cc3)sc2c1 (stereo not drawn),·,·,44,·,·,–,14,–
CCSc1ncc(C#N)c(N)n1,–,–,–,–,–,–,–,–
N#C/C(=C\c1cn(CCOc2ccccc2F)c2ccccc12)C(=O)NCc1cccs1,·,·,9.2,·,·,–,–,–

# Screening data: PubChem, The Scripps Research Institute Molecular Screening Center
